In assay [1] the test system is Staphylococcus aureus. The assay can be described thus: Antibacterial activity against linezolid-resistant Staphylococcus aureus NRS271 assessed as growth inhibition by CLSI broth microdilution method. In kind it is functional. The gist of the method: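 MIC by CLSI broth microdilution in cation-adjusted Mueller-Hinton broth. Lowest concentration inhibiting growth taken as MIC.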

The subject of assay [2] is Staphylococcus aureus. The assay is described as follows: Ratio of linezolid ED50 to compound ED50 for methicillin-resistant Staphylococcus aureus SR3637 infected in iv dosed JCL/ICR mouse systemic infection model. In kind it is functional. The method, boiled down: (§1)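 Five-week-old male JCL/ICR mice (20–25 g), five per group, infected intraperitoneally with 0.5 or 1.0 mL bacterial suspension (about 100 times the 50% lethal dose). Test and reference compounds given intravenously or orally 1 h after infection. Mortality followed over 7 days; ED50 with 95% confidence limits by the logit method.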

Another assay has as its system Enterococcus faecalis. The assay is described as follows: Ratio of eperezolid MIC to compound MIC for Enterococcus faecalis SR1004 clinical isolate. Format: functional.
Assay [3] deals with Staphylococcus aureus. The assay can be described thus: Ratio of eperezolid MIC to compound MIC for Staphylococcus aureus SR20549 clinical isolate. In kind it is functional.
Assay [4] deals with Staphylococcus aureus. The assay is described as follows: Ratio of linezolid ED50 to compound ED50 for methicillin-resistant Staphylococcus aureus SR3637 infected in po dosed JCL/ICR mouse systemic infection model. Format: functional. The gist of the method:
as §1

Assay [5] relates to Staphylococcus aureus. The assay can be described thus: Antibacterial activity against methicillin-resistant Staphylococcus aureus SR3637 infected in JCL/ICR mouse systemic infection model assessed as mortality administered as po measured over 7 days. In kind it is functional. To be noted: 168 h. The gist of the method: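 Five-week-old male JCL/ICR mice (20–25 g), five per group. Infected intraperitoneally with 0.5 or 1.0 mL bacterial suspension (about 100× LD50). Oral dosing 1 h post-infection. Mortality followed 7 days; ED50 with 95% confidence limits by logit method.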

The target in another assay is Cytochrome P450 2D6 (Homo sapiens, UniProt P10635). The assay can be described thus: Inhibition of human CYP2D6 assessed as dextromethorphan O-demethylation after 20 mins by LC/MS/MS analysis. In kind it is ADME. The method, boiled down:
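Human liver microsomes (0.2 mg protein/mL) with 1 mM NADPH in 50 mM HEPES pH 7.4, 10 mM MgCl2, 0.1 mM EDTA. After centrifugation, supernatant metabolite measured by LC/MS/MS. Standard curve from authentic metabolite cocktail added to unincubated reaction mix.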

The next assay concerns the target T1, Cytochrome P450 1A2 (Homo sapiens, UniProt P05177).
T1 sequence (P05177 whole entry): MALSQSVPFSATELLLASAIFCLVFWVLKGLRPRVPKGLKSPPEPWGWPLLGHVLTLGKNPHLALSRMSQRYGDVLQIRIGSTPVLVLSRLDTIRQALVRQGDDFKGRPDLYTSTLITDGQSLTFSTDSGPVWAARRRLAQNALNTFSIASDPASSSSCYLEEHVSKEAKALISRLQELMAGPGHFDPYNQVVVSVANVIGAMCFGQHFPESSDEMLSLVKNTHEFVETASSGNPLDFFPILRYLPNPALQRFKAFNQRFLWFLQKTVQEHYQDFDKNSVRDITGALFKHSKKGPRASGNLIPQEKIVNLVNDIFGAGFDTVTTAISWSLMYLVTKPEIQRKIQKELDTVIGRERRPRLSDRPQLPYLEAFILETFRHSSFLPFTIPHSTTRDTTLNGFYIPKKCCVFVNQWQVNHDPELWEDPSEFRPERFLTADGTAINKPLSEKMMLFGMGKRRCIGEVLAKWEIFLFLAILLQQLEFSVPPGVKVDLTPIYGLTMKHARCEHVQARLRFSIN
The assay is described as follows: Inhibition of human CYP1A2 assessed as ethoxyresorufin O-deethylation after 20 mins by fluorescence plate reader analysis. Format: ADME. The gist of the method: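 Human liver microsomes (0.2 mg protein/mL) with 1 mM NADPH in 50 mM HEPES pH 7.4, 10 mM MgCl2, 0.1 mM EDTA. After centrifugation, supernatant read on a fluorescence plate reader. Standard curve from authentic metabolite added to unincubated reaction mix.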

Converted amounts (≈) assume the structure as drawn.

Sequence of Cytochrome P450 2D6 (P10635 whole entry): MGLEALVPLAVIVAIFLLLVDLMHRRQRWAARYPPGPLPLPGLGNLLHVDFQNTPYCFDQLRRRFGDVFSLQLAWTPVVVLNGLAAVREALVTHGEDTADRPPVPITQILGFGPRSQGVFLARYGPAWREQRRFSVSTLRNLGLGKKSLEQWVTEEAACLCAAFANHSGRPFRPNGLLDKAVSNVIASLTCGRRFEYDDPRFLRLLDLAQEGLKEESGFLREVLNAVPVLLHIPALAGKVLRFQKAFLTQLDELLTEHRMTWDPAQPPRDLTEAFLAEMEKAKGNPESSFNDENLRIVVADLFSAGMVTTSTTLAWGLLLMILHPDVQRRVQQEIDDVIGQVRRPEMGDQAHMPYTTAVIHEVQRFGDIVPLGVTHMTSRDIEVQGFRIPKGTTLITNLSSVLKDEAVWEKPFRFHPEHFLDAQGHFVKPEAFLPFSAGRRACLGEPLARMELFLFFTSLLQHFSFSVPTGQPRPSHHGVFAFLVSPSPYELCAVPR

As for `COC(=S)NC[C@H]1CN(c2ccc(N3CCNN(C(=O)CO)CC3)c(F)c2)C(=O)O1`, the MIC in the assay on Staphylococcus aureus [1] was 2 µg/mL (≈ 4.53 µM). In addition, the figures for the “Ratio ED50” value with Staphylococcus aureus [2] and with Staphylococcus aureus [4] were 3 and 2, respectively. For the same molecule, the Ratio with Enterococcus faecalis and with Staphylococcus aureus [3] was 4 each time. The median effective dose (ED50) in the assay on Staphylococcus aureus [5] came out at 1.05 mg/kg. Besides, the 50% inhibitory concentration (IC50) on Cytochrome P450 2D6 and on Cytochrome P450 1A2 was greater than 20 µM each time.

For `COC(=S)NC[C@H]1CN(c2cc(F)c(N3CCNN(C(=O)CO)CC3)c(F)c2)C(=O)O1`, in the assay on Staphylococcus aureus [1], the MIC came out at 2 µg/mL (≈ 4.35 µM). Besides, the Ratio with Enterococcus faecalis and in the assay with Staphylococcus aureus [3] was 4 each time. For the same molecule, in the assay with Staphylococcus aureus [5], the ED50 was 2.07 mg/kg. Further, the IC50 on Cytochrome P450 2D6 and on Cytochrome P450 1A2 was greater than 20 µM in each case.

A word on the MIC: it is the lowest concentration found to suppress growth. A word on the ED50: it is the midpoint of the dose-response relation. In general, IC50 refers to the point on the concentration scale where inhibition reaches its midpoint.

Source of the values: ChEMBL document CHEMBL2375276, “Antibacterial oxazolidinone analogues having a N-hydroxyacetyl-substituted seven-membered [1,2,5]triazepane or [1,2,5]oxadiazepane C-ring unit” (Eur J Med Chem, 2013).
